Data: ChEMBL document CHEMBL4251587, “Synthesis and antimicrobial activity of amino acid and peptide derivatives of mycophenolic acid” (2018)
Values after ≈ are worked out from the molar mass of the structure shown. Active and inactive are the calls of the source. No cut-off for these calls is given here. Non-standard residues stand in square brackets, D forms with d. Residues, ends and D or L forms follow the SMILES beside them. *: point of attachment. Mycophenolyl = COc1c(C)c2c(c(O)c1C/C=C(\C)CCC(=O)*)C(=O)OC2; Arg(NO2) = N=C(NCCC[CH](N)C(=O)O)N[N+](=O)[O-]; βAla = NCCC(=O)O

Key:
Assay type in all cases: functional
Escherichia coli [1] = experiment: Antibacterial activity against Escherichia coli ATCC 8739 at 750 uM after 18 to 20 hrs by spectrophotometry based microdilution method relative to untreated control; details: ATCC 8739, ATCC 8739, read-out: GI
Procedure, shortened: (§1)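 Growth inhibition at a single compound concentration in the EUCAST broth microdilution setup: Mueller Hinton Broth II, 104 cells/ml from log-phase culture, compound stock in 6% DMSO. After 35 ± 1 °C for 18–20 h, OD600 was compared with the untreated growth control. ">" marks 10–50% inhibition and ">>" marks under 10% inhibition. 3 replicates, 3 independent experiments.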

Klebsiella pneumoniae [2] = experiment: Antibacterial activity against ESBL positive Klebsiella pneumoniae ATCC 700603 assessed as inhibition of bacterial growth at 375 uM after 18 to 20 hrs by spectrophotometry based microdilution method relative to untreated control; details: read-out: GI; procedure, shortened: as §1
Staphylococcus aureus [3] = experiment: Antibacterial activity against methicillin-sensitive Staphylococcus aureus ATCC 25923 after 18 to 20 hrs by spectrophotometry based microdilution method
Procedure, shortened: (§2)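 Broth microdilution in MHB II following EUCAST. Log-phase cultures diluted 1:1000, then 50-fold in saline to McFarland 0.5, giving 10^4 cells/ml per well. Compounds (stock in 6% DMSO) twofold serially diluted. Incubation 35 ± 1 °C, 18–20 h. OD600 plus visual read; MIC50/MIC90 = 50%/90% growth arrest. Resazurin (0.015%, 37 °C, 2 h, dark) confirmation. 3 replicates, 3 independent experiments.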

Pseudomonas aeruginosa [4] = experiment: Antibacterial activity against Pseudomonas aeruginosa ATCC 27853 assessed as inhibition of bacterial growth at 1500 uM after 18 to 20 hrs by spectrophotometry based microdilution method relative to untreated control; details: read-out: GI; procedure, shortened: as §1
Staphylococcus aureus [5] = experiment: Antibacterial activity against methicillin-resistant Staphylococcus aureus ATCC 43300 after 18 to 20 hrs by spectrophotometry based microdilution method; procedure, shortened: as §2
Klebsiella pneumoniae [6] = experiment: Antibacterial activity against ESBL positive Klebsiella pneumoniae ATCC 700603 after 18 to 20 hrs by spectrophotometry based microdilution method
Procedure, shortened: (§3)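 Broth microdilution in Mueller Hinton Broth II following EUCAST. Log-phase cultures were diluted to McFarland 0.5, and 104 cells/ml went into 2-fold serial dilutions of compound (stock in 6% DMSO). Incubation was 35 ± 1 °C for 18–20 h, read at OD600 and visually. MIC50 and MIC90 were taken as the concentrations giving 50% and 90% growth arrest. Resazurin (0.015%, 2 h, 37 °C, dark) confirmed the result. 3 replicates in 3 independent experiments.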

Pseudomonas aeruginosa [7] = experiment: Antibacterial activity against Pseudomonas aeruginosa ATCC 27853 after 18 to 20 hrs by spectrophotometry based microdilution method; procedure, shortened: as §3
Escherichia coli [8] = experiment: Antibacterial activity against Escherichia coli ATCC 8739 at 375 uM after 18 to 20 hrs by spectrophotometry based microdilution method relative to untreated control; details: ATCC 8739, ATCC 8739, read-out: GI; procedure, shortened: as §1
Acinetobacter baumannii = experiment: Antibacterial activity against Acinetobacter baumannii ATCC 17978 after 18 to 20 hrs by spectrophotometry based microdilution method
Escherichia coli [9] = experiment: Antibacterial activity against Escherichia coli ATCC 8739 assessed as inhibition of bacterial growth at 1500 uM after 18 to 20 hrs by spectrophotometry based microdilution method relative to untreated control; details: ATCC 8739, ATCC 8739, read-out: GI; procedure, shortened: as §1
Escherichia coli [10] = experiment: Antibacterial activity against Escherichia coli ATCC 8739 after 18 to 20 hrs by spectrophotometry based microdilution method; procedure, shortened: as §3
Staphylococcus aureus [11] = experiment: Antibacterial activity against methicillin-sensitive Staphylococcus aureus ATCC 25923 assessed as inhibition of bacterial growth at 187.5 uM after 18 to 20 hrs by spectrophotometry based microdilution method relative to untreated control; details: read-out: GI; procedure, shortened: as §1

SMILES	MIC50 (Staphylococcus aureus [3])	inhibition of growth at 1500 µM (Pseudomonas aeruginosa [4])	MIC50 (Staphylococcus aureus [5])	MIC50 (Klebsiella pneumoniae [6])	MIC50 (Pseudomonas aeruginosa [7])	MIC50 (Acinetobacter baumannii)	MIC50 (Escherichia coli [10])	other results
COc1c(C)c2c(c(O)c1C/C=C(\C)CCC(=O)N[C@H](C(=O)O)[C@@H](C)O)C(=O)OC2	inactive	10 to 50%	inactive	–	–	–	–	inhibition of growth at 750 µM (Escherichia coli [1]): 10 to 50%; inhibition of growth at 375 µM (Klebsiella pneumoniae [2]): 10 to 50%
COc1c(C)c2c(c(O)c1C/C=C(\C)CCC(=O)N[C@@H](CCCNC(=N)N[N+](=O)[O-])C(=O)O)C(=O)OC2	inactive	–	inactive	inactive	inactive	–	–	inhibition of growth at 750 µM (Escherichia coli [1]): 10 to 50%
CC[C@H](C)[C@H](NC(=O)CC/C(C)=C/Cc1c(O)c2c(c(C)c1OC)COC2=O)C(=O)O	inactive	–	–	–	–	inactive	–	inhibition of growth at 375 µM (Escherichia coli [8]): 10 to 50%
COc1c(C)c2c(c(O)c1C/C=C(\C)CCC(=O)N[C@@H](C(=O)O)[C@@H](C)O)C(=O)OC2	inactive	10 to 50%	inactive	inactive	–	–	–	inhibition of growth at 1500 µM (Escherichia coli [9]): 10 to 50%
COC(=O)C(NC(=O)C(CCCCNC(=O)CN)NC(=O)C1CCCN1C(=O)C(CCCNC(=N)N[N+](=O)[O-])NC(=O)CC/C(C)=C/Cc1c(O)c2c(c(C)c1OC)COC2=O)C(C)O (stereo unspecified) (Mycophenolyl-[Arg(NO2)]PK(Gly)T-OMe; configuration not given here)	64 µg/mL (≈ 69.6 µM)	–	64 µg/mL (≈ 69.6 µM)	16 µg/mL (≈ 17.4 µM)	inactive	128 µg/mL (≈ 139 µM)	256 µg/mL (≈ 279 µM)	–
COC(=O)C(NC(=O)CC/C(C)=C/Cc1c(O)c2c(c(C)c1OC)COC2=O)C(=O)OC	256 µg/mL (≈ 570 µM)	–	256 µg/mL (≈ 570 µM)	128 µg/mL (≈ 285 µM)	inactive	256 µg/mL (≈ 570 µM)	256 µg/mL (≈ 570 µM)	–
NC[C@H]1O[C@H](O[C@H]2[C@H](O)[C@@H](O[C@H]3O[C@H](CO)[C@@H](O)[C@H](N)[C@H]3O)[C@H](N)C[C@@H]2N)[C@H](O)[C@@H](O)[C@@H]1O [KANAMYCIN]	–	–	–	inactive	1500 µg/mL (≈ 3100 µM)	inactive	–	MIC90 (Escherichia coli [10]): 15.6 µg/mL (≈ 32.2 µM); MIC90 (Staphylococcus aureus [3]): 7.8 µg/mL (≈ 16.1 µM); MIC90 (Staphylococcus aureus [5]): 125 µg/mL (≈ 258 µM)
COC(=O)[C@H](CCCNC(=N)N[N+](=O)[O-])NC(=O)CC/C(C)=C/Cc1c(O)c2c(c(C)c1OC)COC2=O	32 µg/mL (≈ 59.8 µM)	–	64 µg/mL (≈ 120 µM)	64 µg/mL (≈ 120 µM)	inactive	128 µg/mL (≈ 239 µM)	256 µg/mL (≈ 478 µM)	–
COC(=O)[C@@H](NC(=O)CC/C(C)=C/Cc1c(O)c2c(c(C)c1OC)COC2=O)C(C)O (stereo partly specified)	8 µg/mL (≈ 18.4 µM)	–	32 µg/mL (≈ 73.5 µM)	256 µg/mL (≈ 588 µM)	inactive	256 µg/mL (≈ 588 µM)	256 µg/mL (≈ 588 µM)	–
COc1c(C)c2c(c(O)c1C/C=C(\C)CCC(=O)O)C(=O)OC2 [MYCOPHENOLIC ACID]	–	10 to 50%	750 µg/mL (≈ 2340 µM)	128 µg/mL (≈ 400 µM)	–	128 µg/mL (≈ 400 µM)	–	MIC90 (Escherichia coli [10]): 750 µg/mL (≈ 2340 µM); inhibition of growth at 187.5 µM (Staphylococcus aureus [11]): 10 to 50%
COc1c(C)c2c(c(O)c1C/C=C(\C)CCC(=O)N[C@H](CCCNC(=N)N[N+](=O)[O-])C(=O)O)C(=O)OC2	inactive	10 to 50%	inactive	inactive	–	–	–	inhibition of growth at 1500 µM (Escherichia coli [9]): 10 to 50%
COc1c(C)c2c(c(O)c1C/C=C(\C)CCC(=O)N[C@@H](CC(=O)O)C(=O)O)C(=O)OC2	inactive	10 to 50%	inactive	inactive	–	–	–	inhibition of growth at 750 µM (Escherichia coli [1]): 10 to 50%
COC(=O)[C@H](NC(=O)CC/C(C)=C/Cc1c(O)c2c(c(C)c1OC)COC2=O)C(C)O (stereo partly specified)	inactive	10 to 50%	inactive	inactive	–	–	–	inhibition of growth at 1500 µM (Escherichia coli [9]): 10 to 50%
COC(=O)C[C@H](NC(=O)CC/C(C)=C/Cc1c(O)c2c(c(C)c1OC)COC2=O)C(=O)OC	32 µg/mL (≈ 69 µM)	–	32 µg/mL (≈ 69 µM)	256 µg/mL (≈ 552 µM)	inactive	256 µg/mL (≈ 552 µM)	256 µg/mL (≈ 552 µM)	–
CCC(C)[C@H](NC(=O)CC/C(C)=C/Cc1c(O)c2c(c(C)c1OC)COC2=O)C(=O)OC (stereo partly specified)	16 µg/mL (≈ 35.8 µM)	–	256 µg/mL (≈ 572 µM)	256 µg/mL (≈ 572 µM)	inactive	256 µg/mL (≈ 572 µM)	256 µg/mL (≈ 572 µM)	–
COC(=O)C(NC(=O)C(CCCCNC(=O)CCN)NC(=O)C1CCCN1C(=O)C(CCCNC(=N)N[N+](=O)[O-])NC(=O)CC/C(C)=C/Cc1c(O)c2c(c(C)c1OC)COC2=O)C(C)O (stereo unspecified) (Mycophenolyl-[Arg(NO2)]PK(βAla)T-OMe; configuration not given here)	32 µg/mL (≈ 34.3 µM)	–	32 µg/mL (≈ 34.3 µM)	32 µg/mL (≈ 34.3 µM)	inactive	128 µg/mL (≈ 137 µM)	256 µg/mL (≈ 274 µM)	–
COC(=O)[C@@H](CCCNC(=N)N[N+](=O)[O-])NC(=O)CC/C(C)=C/Cc1c(O)c2c(c(C)c1OC)COC2=O	inactive	–	inactive	inactive	–	–	–	–
CC1(C)S[C@@H]2[C@H](NC(=O)[C@H](N)c3ccccc3)C(=O)N2[C@H]1C(=O)O [AMPICILLIN]	–	–	–	–	–	–	–	MIC90 (Klebsiella pneumoniae [6]): 128 µg/mL (≈ 366 µM); MIC90 (Escherichia coli [10]): 8 µg/mL (≈ 22.9 µM); MIC90 (Staphylococcus aureus [3]): 0.125 µg/mL (≈ 0.358 µM); MIC90 (Pseudomonas aeruginosa [7]): 256 µg/mL (≈ 733 µM); MIC90 (Staphylococcus aureus [5]): 128 µg/mL (≈ 366 µM); MIC90 (Acinetobacter baumannii): 2 µg/mL (≈ 5.72 µM)
